Laboratory results published in the RNAGym collection of RNA variant scans (doi:10.1126/science.aae0568).
Variants at the floor of the assay were thinned out.

B1: tRNA (parent)
chain: GUUCCGUUGGCGUAAUGGUAACGCGUCUCCCUCCUAAGGAGAAGACUGCGGGUUCGAGUCCCGUACGGAACG

Variants of: B1
Assay: yeast fitness relative to wild type (ratio to wild type); higher = fitter; tRNA-Arg(CCU), competitive growth, 37 C, YPD
How it was run: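 Gene amplicons from the start population and from each of six end populations were read by 100-nucleotide paired-end sequencing. Those end populations came from pooled Saccharomyces cerevisiae strains carrying tRNA-Arg(CCU) gene variants at the native locus, competed in YPD at 37°C for 24 hours. Fitness relative to wild type was worked out from changes in genotype frequencies. Genotypes needed ≥ 100 starting reads, and estimates < 0.5 were set to 0.5.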

Going from G10A G48A to G10C A42U C46G, the yeast fitness falls from 0.636 to no more than 0.5.

Compared with G10A A15U G51A A65U, G10C A15U C29G U35A A36C A65G C66G is lower in yeast fitness: 0.603 for the first, no more than 0.5 for the second.

G9C C22G G50A and G10A C34U G39C cannot be ordered by yeast fitness: no more than 0.5 for the first, no more than 0.5 for the second.

Compared with G9C G12C C24U C34U C49G, G10A U35C G56A is lower in yeast fitness: 0.658 for the first, no more than 0.5 for the second.

Compared with G10A U16A C31A G51A, G10A U53A A65G is lower in yeast fitness: 0.584 for the first, no more than 0.5 for the second.

Compared with G10A U26G A65U, G10A U35A G56A is higher in yeast fitness: no more than 0.5 for the first, 0.617 for the second.

Compared with G10C G23C A65C, G10A C62U is higher in yeast fitness: no more than 0.5 for the first, 0.843 for the second.

G10C C11G G56C G68A and G10C A15U C29G C46U G51C C66U cannot be ordered by yeast fitness: no more than 0.5 for the first, no more than 0.5 for the second.

G10C C11G C31U U35C U54A and G10C C22A C24G U53A G67A cannot be ordered by yeast fitness: no more than 0.5 for the first, no more than 0.5 for the second.

First: G10A U19A A42G
Second: G10A C27U C34G A37U G41C G48A
The yeast fitness of the first is lower: no more than 0.5 for the first, 0.573 for the second.

First: G10C A21U G23C G56A C61A A65G
Second: G10C C24U C34U A36U C46A
The yeast fitness of the first is higher: 0.567 for the first, 0.505 for the second.

G10C A21C C27A C34A and G10A U16A C49A G50A G68C cannot be ordered by yeast fitness: no more than 0.5 for the first, no more than 0.5 for the second.

G10A C22G G25C and G10C A14G C27U G38A C46G cannot be ordered by yeast fitness: no more than 0.5 for the first, no more than 0.5 for the second.

Compared with G10A C24G C33G A45U G68C, G10C A45C C46A C66U is higher in yeast fitness: no more than 0.5 for the first, 0.643 for the second.

Compared with G10A C34G A69U, G10A G23A is higher in yeast fitness: no more than 0.5 for the first, 0.534 for the second.

G10C C30G C46U and G10A C49A G67A cannot be ordered by yeast fitness: no more than 0.5 for the first, no more than 0.5 for the second.

G10A C34G U64A and G10C C11U G67A cannot be ordered by yeast fitness: no more than 0.5 for the first, no more than 0.5 for the second.

G9C G10C C66U and G9C G10C C29G C46A C66U cannot be ordered by yeast fitness: no more than 0.5 for the first, no more than 0.5 for the second.

Going from G10C C29U C31U G63U to G10A C11A C29A A69U, the yeast fitness rises from no more than 0.5 to 0.538.

Compared with G10C C24G C46U A69U, G10A C30U C34U A42U A57G is lower in yeast fitness: 0.569 for the first, no more than 0.5 for the second.

G10C G17A A20U and G10A C24G G56A cannot be ordered by yeast fitness: no more than 0.5 for the first, no more than 0.5 for the second.

Compared with G10A C66U, G10A G39A is higher in yeast fitness: 0.635 for the first, 0.784 for the second.

Going from G10C C11A C31U A36U G56C A57U to G10C C27U A40U A45U G48A, the yeast fitness falls from 0.606 to no more than 0.5.

First: G9C C30G A57U C60G
Second: G10C A36C U47A G48C U54G A65C
The yeast fitness of the first is higher: 0.533 for the first, no more than 0.5 for the second.

First: G9C C24G C49U A65C
Second: G9C G17C C27G U35A C49A A69U
The yeast fitness of the first is lower: no more than 0.5 for the first, 0.536 for the second.

Going from G10C C22G C29A C46U A65C to G10C A20U A57U, the yeast fitness falls from 0.538 to no more than 0.5.

Compared with G10C A14C C27A C29G A57C, G10A C60U is higher in yeast fitness: no more than 0.5 for the first, 0.544 for the second.

First: G10A C60G
Second: G10A G18A A42C C61A
The yeast fitness of the first is lower: 0.531 for the first, 0.858 for the second.

G10A G18A and G10A A42C A43C A70U cannot be ordered by yeast fitness: no more than 0.5 for the first, no more than 0.5 for the second.

First: G10A U19A G44C G67C
Second: G10C C55U U59A
The yeast fitness of the first is higher: 0.52 for the first, no more than 0.5 for the second.

G10A G12A G68C and G10A G18C A20U C30A cannot be ordered by yeast fitness: no more than 0.5 for the first, no more than 0.5 for the second.

Compared with G9C C27A C33A G63A A70G, G10A A45G is higher in yeast fitness: no more than 0.5 for the first, 0.839 for the second.

G10A C33U G44C A45G G58A and G9C C55G C66A cannot be ordered by yeast fitness: no more than 0.5 for the first, no more than 0.5 for the second.

G10C G23C A42G G50A A57C G67A and G10A C33G A70U cannot be ordered by yeast fitness: no more than 0.5 for the first, no more than 0.5 for the second.

Going from G10C C11A C34A G51A C61G A69U to G9C U28C A42U, the yeast fitness rises from no more than 0.5 to 0.647.

Going from G10C G18C A45C to G9C A65C, the yeast fitness rises from no more than 0.5 to 0.67.

Compared with G9C U16G C29G A40G, G9C G48C is higher in yeast fitness: no more than 0.5 for the first, 0.695 for the second.

Compared with G10A A40U G52C C62A A65C A70U, G10C A37C is lower in yeast fitness: 0.655 for the first, 0.622 for the second.

G10C A37U and G9C U13A G25A A40C A57C G58A C61A G67A cannot be ordered by yeast fitness: no more than 0.5 for the first, no more than 0.5 for the second.

First: G10C C29U C34U G38A G44C
Second: G10C A45G
The yeast fitness of the first is lower: no more than 0.5 for the first, 0.716 for the second.

First: G9C G10C A36U G44A C46G
Second: G9C G12A A57C
The yeast fitness of the first is higher: 0.563 for the first, 0.541 for the second.

Going from G9C C46G to G10C A43C C46G C55G A65U, the yeast fitness falls from 0.735 to 0.547.
